# In ChEMBL document CHEMBL4261506, “Synthesis and biological evaluation of N-alkyl naphthoimidazoles derived from β-lapachone against Trypanosoma cruzi bloodstream trypomastigotes” (Medchemcomm, 2017):
# Test system: Trypanosoma cruzi
# Assay: Trypanocidal activity against bloodstream trypomastigote stage of Trypanosoma cruzi Y isolated from parasite infected Swiss mouse assessed as induction of parasite lysis after 24 hrs by Neubauer chamber based cell counting method
# Assay type: functional, organism-based
# Details: not given
# How it was run: (§1)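 Y-strain bloodstream trypomastigotes at 5 × 10^6 cells per ml in DME medium plus 10% blood (some runs in DMES without blood), mixed 1:1 with compound diluted in DME at twice final concentration. DMSO final ≤0.1%. Incubated at 4 °C. Cells counted after 24 h; IC50 taken as the concentration giving 50% parasite lysis.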
row,Compound,IC50 [µM]
1,Cc1ccc(-c2nc3c([nH]2)c2c(c4ccccc43)OC(C)(C)CC2)cc1,37.5

# Test system: Trypanosoma cruzi
# Assay: Trypanocidal activity against trypomastigote stage of Trypanosoma cruzi
# Assay type: functional, organism-based
# Details: not given
# How it was run: as §1
row,Compound,IC50 [µM]
1,CC1(C)CCc2c(c3ccccc3c3nc(-c4ccccc4)[nH]c23)O1,37

# Test system: Trypanosoma cruzi
# Assay: Trypanocidal activity against bloodstream trypomastigote stage of Trypanosoma cruzi Y assessed as induction of parasite lysis after 24 hrs by Neubauer chamber based cell counting method
# Assay type: functional, organism-based
# Details: not given
# How it was run: as §1
row,Compound,IC50 [µM]
1,CC1(C)CCc2c(c3ccccc3c3nc(-c4cccc5ccccc45)[nH]c23)O1,1680
2,CC1(C)CCc2c(c3ccccc3c3nc(-c4ccc(C(F)(F)F)cc4)[nH]c23)O1,250
3,COc1cc(-c2nc3c([nH]2)c2c(c4ccccc43)OC(C)(C)CC2)ccc1O,252
4,CC1(C)CCc2c(c3ccccc3c3nc(-c4c(Cl)cccc4Cl)[nH]c23)O1,2120
5,CCCCn1cnc2c3c(c4ccccc4c21)OC(C)(C)CC3,106
6,CCCCCCCn1cnc2c3ccccc3c3c(c21)CCC(C)(C)O3,99
7,CCCCCCCCn1cnc2c3c(c4ccccc4c21)OC(C)(C)CC3,376
8,CC1(C)CCc2c(c3ccccc3c3nc(-c4ccccc4C#N)[nH]c23)O1,> 6500
9,CCCCCCCn1cnc2c3c(c4ccccc4c21)OC(C)(C)CC3,407
10,COc1ccc(-c2nc3c([nH]2)c2c(c4ccccc43)OC(C)(C)CC2)cc1,250
11,CCCCCn1cnc2c3c(c4ccccc4c21)OC(C)(C)CC3,92.7
12,Cc1cccc(-c2nc3c([nH]2)c2c(c4ccccc43)OC(C)(C)CC2)c1,37.5
13,CCCCCn1cnc2c3ccccc3c3c(c21)CCC(C)(C)O3,124
14,CCCCCCCCCCCCn1cnc2c3c(c4ccccc4c21)OC(C)(C)CC3,> 500
15,CCCCCCCCn1cnc2c3ccccc3c3c(c21)CCC(C)(C)O3,180
16,CCCCCCCCCCCCn1cnc2c3ccccc3c3c(c21)CCC(C)(C)O3,192
17,CC1(C)CCc2c(c3ccccc3c3nc(-c4ccc([N+](=O)[O-])cc4)[nH]c23)O1,250
18,CC1(C)CCc2c(c3ccccc3c3nc(-c4ccc(Cl)cc4Cl)[nH]c23)O1,> 4000
19,CCCCCCCCCn1cnc2c3ccccc3c3c(c21)CCC(C)(C)O3,295
20,CCCn1cnc2c3c(c4ccccc4c21)OC(C)(C)CC3,99.7
21,CC1(C)CCc2c(c3ccccc3c3nc(-c4cccs4)[nH]c23)O1,170
22,CCCCCCn1cnc2c3c(c4ccccc4c21)OC(C)(C)CC3,42.5
23,CC1(C)CCc2c(c3ccccc3c3nc[nH]c23)O1,89.5
24,CCCCn1cnc2c3ccccc3c3c(c21)CCC(C)(C)O3,123
25,CCCCCCCCCn1cnc2c3c(c4ccccc4c21)OC(C)(C)CC3,195
26,CCCCCCn1cnc2c3ccccc3c3c(c21)CCC(C)(C)O3,31.5
27,CCCn1cnc2c3ccccc3c3c(c21)CCC(C)(C)O3,172
28,COc1ccccc1-c1nc2c([nH]1)c1c(c3ccccc32)OC(C)(C)CC1,> 6500

# Test system: Trypanosoma cruzi
# Assay: Potency index, ratio of benznidazole IC50 to test compound IC50 for bloodstream trypomastigote stage of Trypanosoma cruzi Y
# Assay type: functional
# Details: not given
row,Compound,Ratio IC50
1,CCCCCCn1cnc2c3c(c4ccccc4c21)OC(C)(C)CC3,2.2
2,CCCCCCn1cnc2c3ccccc3c3c(c21)CCC(C)(C)O3,3.2

# Test system: not listed separately
# Assay: Cytotoxicity against Swiss mouse peritoneal macrophages after 24 hrs by Prestoblue assay
# Assay type: cell-based, Peritoneal macrophage
# Details: read-out: LC50
row,Compound,CC50 at 24 h [µM]
1,CCCCCCn1cnc2c3c(c4ccccc4c21)OC(C)(C)CC3,117
2,CCCCCCn1cnc2c3ccccc3c3c(c21)CCC(C)(C)O3,422

# Test system: not listed separately
# Assay: Selectivity index, ratio of LC50 for Swiss mouse peritoneal macrophages to IC50 for bloodstream trypomastigote stage of Trypanosoma cruzi Y
# Assay type: toxicity
# Details: read-out: Ratio LC50/IC50
# How it was run: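 Y strain bloodstream trypomastigotes at 5 × 10^6 cells/ml in DME plus 10% blood, mixed 1:1 with compound at twice the final concentration, 24 h at 4 °C, counted; IC50 = 50% lysis. […] Index = LC50/IC50. DMSO final ≤0.1%.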
row,Compound,selectivity ratio
1,CCCCCCn1cnc2c3c(c4ccccc4c21)OC(C)(C)CC3,2.7
2,CCCCCCn1cnc2c3ccccc3c3c(c21)CCC(C)(C)O3,13.4
